Test [1] addresses T1, Histone deacetylase HD2 (Zea mays, UniProt Q94F81).
T1 sequence (Q94F81 whole entry): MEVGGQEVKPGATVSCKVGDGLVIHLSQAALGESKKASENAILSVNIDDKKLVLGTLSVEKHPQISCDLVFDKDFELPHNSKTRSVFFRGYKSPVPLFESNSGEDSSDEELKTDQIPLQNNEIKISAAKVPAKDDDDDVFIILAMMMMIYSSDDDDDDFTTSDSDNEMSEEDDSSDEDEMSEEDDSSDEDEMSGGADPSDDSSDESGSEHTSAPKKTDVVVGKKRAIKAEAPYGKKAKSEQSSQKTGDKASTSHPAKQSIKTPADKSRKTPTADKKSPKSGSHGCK
In words: (§1) Inhibitory concentration against histone deacetylase HD2 enzyme. The procedure, abridged: (§2)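 Maize HD2, purified by anion exchange, heparin/histone affinity and size exclusion chromatography, incubated 30 min at 30 °C with [3H]acetate-prelabeled chicken reticulocyte core histones (1 mg/mL). Stopped with HCl/acetate and extracted into ethyl acetate. Released [3H]acetic acid in the upper phase was counted by liquid scintillation. Compounds started at 40 µM and active ones were diluted further. Blank solvents served as negative controls. IC50 values are from triple determinations.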

The target in test [2] is T1, Histone deacetylase HD2. The experiment in a line: Concentration required for inhibition of histone deacetylase HD2 in vitro.
For test [3], the target named is T2, Histone deacetylase HD2 (Zea mays) (UniProt Q94F81).
T2 sequence (whole entry): T1 sequence (Q94F81 whole entry)
The experiment in a line: Ability to inhibit maize histone deacetylase enzyme in vitro using [3H]acetate-prelabeled chicken reticulocyte histones at 28 uM. The procedure, abridged:
as §2

The target of test [4] is T2, Histone deacetylase HD2 (Zea mays). Described as §1. Put shortly: as §2
The target is the same in test [5]. In words: Ability to inhibit maize histone deacetylase enzyme in vitro using [3H]acetate-prelabeled chicken reticulocyte histones at 30 uM; No inhibition. Put shortly: as §2
Test [6] shares this target. The experiment in a line: Ability to inhibit maize histone deacetylase enzyme in vitro using [3H]acetate-prelabeled chicken reticulocyte histones at 27 uM. Put shortly: as §2
Test [7] has the same target. In words: Ability to inhibit maize histone deacetylase enzyme in vitro using [3H]acetate-prelabeled chicken reticulocyte histones at 25.8 uM. Put shortly:
as §2

Test [8] shares this target. The settings on record: 22.4 uM.
For test [9] the target is unchanged. The experiment in a line: Ability to inhibit maize histone deacetylase enzyme in vitro using [3H]acetate-prelabeled chicken reticulocyte histones at 29 uM. The procedure, abridged: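 Maize HD2 purified by anion exchange, heparin/histone affinity and size exclusion chromatography. Enzyme incubated 30 min at 30 °C with [3H]acetate-prelabeled chicken reticulocyte core histones (1 mg/mL). Stopped with HCl/acetate, then extracted into ethyl acetate; released [3H]acetic acid in the upper phase counted by liquid scintillation. Triple determinations; blank solvent as negative control.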

For test [10] the target is unchanged. In words: Ability to inhibit maize histone deacetylase enzyme in vitro using [3H]acetate-prelabeled chicken reticulocyte histones at 20.8 uM. Put shortly:
as §2

Test [11] shares this target. The experiment in a line: Ability to inhibit maize histone deacetylase enzyme in vitro using [3H]acetate-prelabeled chicken reticulocyte histones at 24 uM. Put shortly: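 Maize HD2 purified by anion exchange, heparin/histone affinity and size exclusion chromatography. Enzyme incubated 30 min at 30 °C with [3H]acetate-prelabeled chicken reticulocyte core histones (1 mg/mL stock). Reaction stopped with HCl/acetate plus ethyl acetate, then centrifuged. Released [3H]acetic acid in the upper phase counted by liquid scintillation. Blank solvent served as negative control. Triple determinations.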

The target is the same in test [12]. In words: Ability to inhibit maize histone deacetylase enzyme in vitro using [3H]acetate-prelabeled chicken reticulocyte histones at 23.3 uM. The procedure, abridged: as §2
The target is the same in test [13]. In words: Ability to inhibit maize histone deacetylase enzyme in vitro using [3H]acetate-prelabeled chicken reticulocyte histones at 25.7 uM. The procedure, abridged:
as §2

Test [14] has the same target. The settings on record: 25 uM.
For test [15] the target is unchanged. The experiment in a line: Ability to inhibit maize histone deacetylase enzyme in vitro using [3H]acetate-prelabeled chicken reticulocyte histones at 24.8 uM. The procedure, abridged:
as §2

Test [16] shares this target. The experiment in a line: Ability to inhibit maize histone deacetylase enzyme in vitro using [3H]acetate-prelabeled chicken reticulocyte histones at 29.8 uM. The procedure, abridged:
as §2

Test [17] has the same target. The experiment in a line: Ability to inhibit maize histone deacetylase enzyme in vitro using [3H]acetate-prelabeled chicken reticulocyte histones at 21.7 uM. Put shortly: as §2
The target is the same in test [18]. The following applies: 24.6 uM.
The target is the same in test [19]. The experiment in a line: Ability to inhibit maize histone deacetylase enzyme in vitro using [3H]acetate-prelabeled chicken reticulocyte histones at 22.6 uM. Put shortly: as §2
For test [20] the target is unchanged. In words: Ability to inhibit maize histone deacetylase enzyme in vitro using [3H]acetate-prelabeled chicken reticulocyte histones at 26 uM. Put shortly: as §2
The target is the same in test [21]. The experiment in a line: Ability to inhibit maize histone deacetylase enzyme in vitro using [3H]acetate-prelabeled chicken reticulocyte histones at 28.2 uM. Put shortly: as §2
Test [22] has the same target. The experiment in a line: Ability to inhibit maize histone deacetylase enzyme in vitro using [3H]acetate-prelabeled chicken reticulocyte histones at 21.3 uM. The procedure, abridged: as §2
The target is the same in test [23]. The experiment in a line: Ability to inhibit maize histone deacetylase enzyme in vitro using [3H]acetate-prelabeled chicken reticulocyte histones at 23.9 uM. The procedure, abridged:
as §2

Test [24] shares this target. The experiment in a line: Ability to inhibit maize histone deacetylase enzyme in vitro using [3H]acetate-prelabeled chicken reticulocyte histones at 30 uM; NI = No inhibition. The procedure, abridged:
as §2

32 compounds from ChEMBL document CHEMBL1148476, “3-(4-Aroyl-1-methyl-1H-2-pyrrolyl)-N-hydroxy-2-propenamides as a new class of synthetic histone deacetylase inhibitors. 2. Effect of pyrrole-C2 and/or -C4 substitutions on biological activity” (J Med Chem, 2004) can be followed below.

The source made the active and inactive calls. No cut-off for these calls is given here. Non-standard residues stand in square brackets, D forms with d. Residues, ends and D or L forms follow the SMILES beside them. ξ: configuration not given here. Aoe(9ξ) = N[C@@H](CCCCCC(=O)C1CO1)C(=O)O; dPip = O=C(O)[C@H]1CCCCN1

Take `Cn1cc(C(=O)c2ccccc2)cc1/C=C/C=C/C(=O)NO`: the IC50 in test [1] was 776 nM; in test [2], 770 nM. Also, in test [3], the inhibition was found to be 94%.
For `Cn1cc(C(=O)/C=C/c2ccccc2)cc1/C=C/C(=O)NO`, the IC50 in [1] and in test [2] was 1000 nM each time. For the same compound, the inhibition in [3] stood at 95%.
As to `CC/C(=C\c1cc(C(=O)Cc2ccccc2)cn1C)C(=O)NO`, the “Log IC50” value in [4] is “inactive”. Also, in test [5], the inhibition entry is “inactive”.
In the case of `C/C(=C\c1cc(C(=O)c2ccccc2)cn1C)C(=O)NO`, the IC50 in test [1] was 2690 nM; in test [2] it was 2700 nM. The compound also showed an inhibition in [6] of 83%.
On to `CC/C(=C\c1cc(C(=O)c2ccccc2)cn1C)C(=O)NO`, for which, in test [4], the “Log IC50” value is “inactive”. In addition, the inhibition in [7] was 37%.
For the compound `Cn1cc(C(=O)c2ccccc2)cc1CC(=O)NO`, the IC50 in test [1] and in test [2] was 34700 nM each time.
Consider `Cn1cc(C(=O)Cc2ccccc2)cc1C=C(C(=O)NO)C(=O)NO`, for which the half-inhibitory concentration (IC50) in [1] and in [2] was 200 nM throughout. The compound further returned an inhibition in test [8] of 91%.
Take `Cn1cc(C(=O)Cc2ccccc2)cc1/C=C/C(=O)NO`: the IC50 in [1] and in test [2] was 100 nM in each case. Besides, in [9], the inhibition is 96%.
In the case of `Cn1cc(C(=O)CCCCCCCc2ccccc2)cc1/C=C/C(=O)NO`, the IC50 in test [1] and in test [2] was 209 nM in each case. Besides, in test [10], the inhibition came out at 96%.
For `Cn1cc(C(=O)c2cccc3ccccc23)cc1/C=C/C(=O)NO`, the 50% inhibitory concentration (IC50) is 145 nM in test [1] and 144 nM in test [2]. Besides, the inhibition in [11] is 93.6%.
On to `Cn1cc(C(=O)c2ccccc2)cc1C=C(C(=O)NO)C(=O)NO`, for which the IC50 was 66100 nM in [1] and 66000 nM in test [2]. The compound further had an inhibition in test [12] of 22.7%.
In the case of `CC/C(=C\c1cc(C(=O)/C=C/c2ccccc2)cn1C)C(=O)NO`, the “Log IC50” value in test [4] was “inactive”. Also, the inhibition result in [5] is “inactive”.
As for `Cn1cc(C(=O)CCc2ccccc2)cc1/C=C/C(=O)NO`, the results for the concentration for half-maximal inhibition (IC50) in test [1] and in test [2] were 42.7 nM and 43 nM, respectively. The compound also had an inhibition in test [13] of 98%.
As to `Cn1cc(C(=O)Cc2ccccc2)cc1C=C(C(=O)O)C(=O)O`, the “Log IC50” value in test [4] is “inactive”. In addition, the inhibition entry in [5] was “inactive”.
Consider `C/C(=C\c1cc(C(=O)/C=C/c2ccccc2)cn1C)C(=O)NO`, for which the IC50 in test [1] is 1290 nM; in test [2], 1300 nM. In test [14], the inhibition stood at 96%.
For the compound `Cn1cc(C(=O)Cc2ccccc2)cc1/C=C/C=C/C(=O)NO`, the IC50 in test [1] and in test [2] was 1480 nM in each case. Further, the inhibition in test [15] came out at 89.8%.
Turning to `Cn1cc(C(=O)c2ccc3ccccc3c2)cc1/C=C/C(=O)NO`, the IC50 in [1] and in [2] was 115 nM in each case. This compound registered an inhibition in test [11] of 93.8%.
Consider `Cn1c(CC(=O)NO)ccc1C(=O)c1ccccc1`, for which the IC50 in [1] was 20400 nM; in test [2] it was 20500 nM. Further, the inhibition in [16] is 61.3%.
Consider `CCCC(CCC)C(=O)O` [VALPROATE SODIUM], for which, in [2], the 50% inhibitory concentration (IC50) worked out at 128000 nM.
As to `Cn1cc(C(=O)CCCCCCc2ccccc2)cc1/C=C/C(=O)NO`, the figures for the IC50 in test [1] and in [2] were 263 nM and 266 nM, respectively. In test [17], this compound showed an inhibition of 95%.
For `Cn1cc(C(=O)CCCc2ccccc2)cc1/C=C/C(=O)NO`, the half-maximal inhibitory concentration (IC50) was 129 nM in test [1] and 130 nM in [2]. In addition, in test [18], the inhibition stood at 94%.
`Cn1cc(C(=O)CCCCCc2ccccc2)cc1/C=C/C(=O)NO`: the 50% inhibitory concentration (IC50) in test [1] was 70.8 nM; in [2] it was 71 nM. Further, the inhibition in test [19] was 97.2%.
`O=C(CCCCC[C@@H]1NC(=O)[C@H]2CCCCN2C(=O)[C@H](Cc2ccccc2)NC(=O)[C@H](Cc2ccccc2)NC1=O)C1CO1` (stereo partly specified) [TRAPOXIN A] (cyclo(FF[dPip][Aoe(9ξ)])) gave an IC50 in test [2] of 10 nM.
`Cn1cc(C(=O)CCCCc2ccccc2)cc1/C=C/C(=O)NO`: the IC50 in [1] and in test [2] was 110 nM in each case. Also, the inhibition in test [12] was 94%.
For the compound `C/C(=C\c1cc(C(=O)Cc2ccccc2)cn1C)C(=O)NO`, the IC50 in test [1] is 1410 nM; in test [2], 1400 nM. The same compound gave an inhibition in test [20] of 95%.
On to `Cn1cc(C(=O)Cc2ccccc2)cc1CC(=O)NO`, for which the half-inhibitory concentration (IC50) is 10700 nM in test [1] and 10800 nM in [2]. In addition, in test [21], the inhibition was found to be 62.8%.
`Cn1cc(C(=O)C2(c3ccccc3)CC2)cc1/C=C/C(=O)NO`: the IC50 was 100 nM in test [1] and 101 nM in test [2]. Also, the inhibition in [22] was 94.2%.
With `Cn1cc(C(=O)C2CC2c2ccccc2)cc1/C=C/C(=O)NO` (stereo unspecified), the values for the half-inhibitory concentration (IC50) in test [1] and in test [2] were 309 nM and 310 nM, respectively. This compound also yielded an inhibition in test [15] of 97.6%.
`Cn1cc(C(=O)/C=C/c2ccccc2)cc1/C=C/C=C/C(=O)NO`: the IC50 in test [1] was 10000 nM; in [2], 9900 nM. The same compound had an inhibition in test [23] of 66%.
For `Cn1cc(C(=O)Cc2ccccc2)cc1CCC(=O)NO`, the IC50 in test [1] and in test [2] was 1200 nM throughout. The same compound had an inhibition in test [6] of 96%.
Turning to `Cn1cc(C(=O)c2ccccc2)cc1C=C(C(=O)O)C(=O)O`, the “Log IC50” value in test [4] was “inactive”. Besides, the inhibition result in test [24] is “inactive”.
Regarding `Cn1c(CC(=O)NO)ccc1C(=O)Cc1ccccc1`, the half-inhibitory concentration (IC50) in test [1] was 17000 nM; in [2], 17100 nM. The compound also registered an inhibition in test [21] of 64.2%.
